{"source": "ChEMBL document CHEMBL4819008", "about": "“Design, synthesis, and evaluation of \"dual-site\"-binding diarylpyrimidines targeting both NNIBP and the NNRTI adjacent site of the HIV-1 reverse transcriptase” (Eur J Med Chem, 2021)", "key": {"[1]": {"system": "Human immunodeficiency virus 1", "test": "Antiviral activity against wild type HIV1 NL4-3 infected in human TZM-bl cells assessed as reduction in viral infection measured after 1 day by luciferase reporter gene assay based luminiscence assay", "format": "functional, organism-based", "conditions": "Human immunodeficiency virus 1, NL4-3, TZM-bl, 24 h", "in_short": "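TZM-bl cells got a single-round infection with 800 TCID50 of NL4-3 at various compound concentrations, top concentration 100 ng/mL. Luminescence was read 1 day post-infection. EC50 is the concentration giving a 50% decrease in luciferase RLU versus control wells, determined in at least triplicate.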"}, "[2]": {"test": "Cytotoxicity against human TZM-bl cells assessed as reduction in cell viability measured after 1 day by CytoTox-Glo assay", "format": "cell-based", "in_short": "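TZM-bl cells were cultured 1 day with various compound concentrations, in parallel with the antiviral assay, top concentration 100 ng/mL. Viable cells were measured by CytoTox-Glo. CC50 is the concentration causing a 50% reduction in cell viability.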"}, "[3]": {"test": "Selectivity index, ratio of CC50 for human TZM-bl cells to EC50 for wild type HIV1 NL4-3 infected in human TZM-bl cells", "format": "toxicity, cell-based", "conditions": "read-out: Ratio CC50/EC50", "in_short": "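Selectivity index is CC50/EC50, with both values from the TZM-bl assays: NL4-3 single-round luciferase infection and CytoTox-Glo viability, each over 1 day.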"}, "[4]": {"system": "Human immunodeficiency virus 1", "test": "Antiviral activity against wild type HIV-1 3B infected in human MT4 cells assessed as inhibition of virus-induced cytopathic effect measured after 5 days by MTT assay", "format": "functional, organism-based", "conditions": "Human immunodeficiency virus 1, 3B, MT4, 120 h", "in_short": "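MT-4 cells at 6 × 10^5 cells/mL were infected with virus stock at 100–300 CCID50 in the presence of serial 5-fold compound dilutions, in triplicate wells. Viability was read by MTT reduction 5 days after infection, with absorbance at 540 and 690 nm and the median OD of three wells used. EC50 is the concentration giving 50% protection from viral cytopathicity.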"}, "[5]": {"test": "Cytotoxicity against human MT4 cells assessed as reduction in cell viability measured after 5 days by MTT assay", "format": "cell-based", "conditions": "time 5 day", "in_short": "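Mock-infected MT-4 cells (6 × 10^5 cells/mL) were run in parallel with the infected wells, under serial 5-fold compound dilutions in triplicate. MTT viability was read after 5 days and the median OD of three wells used. CC50 is the concentration that reduced OD540 of the mock-infected cells by 50%.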"}, "[6]": {"test": "Selectivity index, ratio of CC50 for human MT4 cells to EC50 for wild type HIV-1 3B infected in human MT4 cells", "format": "toxicity, cell-based", "conditions": "read-out: Ratio CC50/EC50"}, "[7]": {"system": "Human immunodeficiency virus 1", "test": "Antiviral activity against HIV-1 harboring reverse transcriptase L100I mutant infected in human MT4 cells assessed as inhibition of virus induced cytopathic effect measured after 5 days by MTT assay", "format": "functional, organism-based", "conditions": "Human immunodeficiency virus 1, MT4, 120 h", "in_short": "(§1)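 MT-4 cells, exponentially growing, resuspended at 6 × 10^5 cells/mL and infected with the mutant HIV-1 stock at 100–300 CCID50. Compounds were added as 5-fold serial dilutions, in triplicate wells, alongside mock-infected wells. After 5 days, viability was read by MTT reduction at 540 and 690 nm using the median OD of three wells. EC50 is the concentration giving 50% protection from viral cytopathogenicity.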"}, "[8]": {"system": "Human immunodeficiency virus 1", "test": "Antiviral activity against HIV-1 harboring reverse transcriptase K103N mutant infected in human MT4 cells assessed as inhibition of virus induced cytopathic effect measured after 5 days by MTT assay", "format": "functional, organism-based", "conditions": "Human immunodeficiency virus 1, MT4, 120 h", "in_short": "as §1"}, "[9]": {"system": "Human immunodeficiency virus 1", "test": "Antiviral activity against HIV-1 harboring reverse transcriptase Y181C mutant infected in human MT4 cells assessed as inhibition of virus induced cytopathic effect measured after 5 days by MTT assay", "format": "functional, organism-based", "conditions": "Human immunodeficiency virus 1, MT4, 120 h", "in_short": "as §1"}, "[10]": {"system": "Human immunodeficiency virus 1", "test": "Antiviral activity against HIV-1 harboring reverse transcriptase Y188L mutant infected in human MT4 cells assessed as inhibition of virus induced cytopathic effect measured after 5 days by MTT assay", "format": "functional, organism-based", "conditions": "Human immunodeficiency virus 1, MT4, 120 h", "in_short": "as §1"}, "[11]": {"system": "Human immunodeficiency virus 1", "test": "Antiviral activity against HIV-1 harboring reverse transcriptase E138K mutant infected in human MT4 cells assessed as inhibition of virus induced cytopathic effect measured after 5 days by MTT assay", "format": "functional, organism-based", "conditions": "Human immunodeficiency virus 1, MT4, 120 h", "in_short": "as §1"}, "[12]": {"system": "Human immunodeficiency virus 1", "test": "Antiviral activity against HIV-1 harboring reverse transcriptase F227L/V106A mutant infected in human MT4 cells assessed as inhibition of virus induced cytopathic effect measured after 5 days by MTT assay", "format": "functional, organism-based", "conditions": "Human immunodeficiency virus 1, MT4, 120 h", "in_short": "as §1"}, "[13]": {"system": "Human immunodeficiency virus 1", "test": "Antiviral activity against HIV-1 harboring reverse transcriptase RES056 mutant infected in human MT4 cells assessed as inhibition of virus induced cytopathic effect measured after 5 days by MTT assay", "format": "functional, organism-based", "conditions": "Human immunodeficiency virus 1, MT4, 120 h", "in_short": "as §1"}, "[14]": {"system": "Human immunodeficiency virus 1", "test": "Potency index, ratio of EFV EC50 to test compound EC50 for antiviral activity against HIV-1 harboring reverse transcriptase Y188L mutant infected in human MT4 cells assessed as inhibition of virus induced cytopathic effect measured after 5 days by MTT assay", "format": "functional", "conditions": "time 5 day"}, "[15]": {"test": "Antiviral activity against HIV-2 ROD infected in human MT4 cells assessed as protection against virus-induced cytopathic effect measured after 5 days by MTT assay", "conditions": "Human immunodeficiency virus 2, ISOLATE ROD, MT4, 120 h"}, "[16]": {"target": "Human immunodeficiency virus type 1 reverse transcriptase (Human immunodeficiency virus 1) (UniProt Q72547)", "test": "Potency index, ratio of ETV IC50 to test compound IC50 for Inhibition of HIV-1 reverse transcriptase assessed as reduction in biotin-dUTP incorporation into cDNA incubated for 1 hr with DIG-dUTP, biotin-dUTP and dTTP followed by transferring onto streptavidin-coated plate and measured after 1 hr by ELISA", "conditions": "time 2.0 hrs"}, "[17]": {"target": "Human immunodeficiency virus type 1 reverse transcriptase (Human immunodeficiency virus 1, UniProt Q72547)", "test": "Inhibition of HIV-1 reverse transcriptase assessed as reduction in biotin-dUTP incorporation into cDNA incubated for 1 hr with DIG-dUTP, biotin-dUTP and dTTP followed by transferring onto streptavidin-coated plate and measured after 1 hr by ELISA", "in_short": "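Recombinant WT HIV-1 RT was tested with a Roche colorimetric kit. Enzyme, reconstituted template, DIG-dUTP, biotin-dUTP and dTTP were incubated 1 h at 37 °C in incubation buffer with or without inhibitor. The mix was then held 1 h at 37 °C on a streptavidin-coated plate, then anti-DIG-POD 1 h at 37 °C, then ABTS at 25 °C, and read at OD405.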"}, "[18]": {"system": "Human immunodeficiency virus 1", "test": "Potency index, ratio of nevirapine EC50 to test compound EC50 for antiviral activity against wild type HIV-1 3B infected in human MT4 cells assessed as inhibition of virus-induced cytopathic effect measured after 5 days by MTT assay", "format": "functional", "conditions": "time 5 day"}, "[19]": {"system": "Human immunodeficiency virus 1", "test": "Potency index, ratio of AZT EC50 to test compound EC50 for antiviral activity against wild type HIV-1 3B infected in human MT4 cells assessed as inhibition of virus-induced cytopathic effect measured after 5 days by MTT assay", "format": "functional", "conditions": "time 5 day"}}}
{"smiles": "COCCNC(=O)/C=C/c1cnc(Nc2ccc(C#N)cc2)nc1Oc1c(C)cc(C#N)cc1C", "values": [{"measurement": "EC50", "setting": "[1]", "result": 4.48, "unit": "nM"}, {"measurement": "CC50 at 24 h", "setting": "[2]", "result": "> 213", "unit": "nM"}, {"measurement": "selectivity ratio", "setting": "[3]", "result": "> 48"}, {"measurement": "EC50", "setting": "[4]", "result": 7.8, "unit": "nM"}, {"measurement": "CC50 at 120 h", "setting": "[5]", "result": "> 267000", "unit": "nM"}, {"measurement": "selectivity ratio", "setting": "[6]", "result": "> 34300"}, {"measurement": "EC50", "setting": "[7]", "result": 166, "unit": "nM"}, {"measurement": "EC50", "setting": "[8]", "result": 13.7, "unit": "nM"}, {"measurement": "EC50", "setting": "[9]", "result": 98, "unit": "nM"}, {"measurement": "EC50", "setting": "[10]", "result": 90.6, "unit": "nM"}, {"measurement": "EC50", "setting": "[11]", "result": 16.5, "unit": "nM"}, {"measurement": "EC50", "setting": "[12]", "result": 343, "unit": "nM"}, {"measurement": "EC50", "setting": "[13]", "result": 1490, "unit": "nM"}, {"measurement": "Ratio EC50", "setting": "[14]", "result": 1.6}, {"measurement": "EC50", "setting": "[15]", "result": "> 267000", "unit": "nM"}]}
{"smiles": "C#CCNC(=O)/C=C/c1cnc(Nc2ccc(C#N)cc2)nc1Oc1c(C)cc(C#N)cc1C", "values": [{"measurement": "EC50", "setting": "[1]", "result": 2.45, "unit": "nM"}, {"measurement": "CC50 at 24 h", "setting": "[2]", "result": "> 222", "unit": "nM"}, {"measurement": "selectivity ratio", "setting": "[3]", "result": "> 91"}, {"measurement": "EC50", "setting": "[4]", "result": 5.2, "unit": "nM"}, {"measurement": "CC50 at 120 h", "setting": "[5]", "result": 141000, "unit": "nM"}, {"measurement": "selectivity ratio", "setting": "[6]", "result": 26900}, {"measurement": "Ratio IC50", "setting": "[16]", "result": 6}, {"measurement": "EC50", "setting": "[7]", "result": 113, "unit": "nM"}, {"measurement": "EC50", "setting": "[8]", "result": 10.4, "unit": "nM"}, {"measurement": "EC50", "setting": "[9]", "result": 61.8, "unit": "nM"}, {"measurement": "EC50", "setting": "[10]", "result": 64.5, "unit": "nM"}, {"measurement": "EC50", "setting": "[11]", "result": 10.6, "unit": "nM"}, {"measurement": "EC50", "setting": "[12]", "result": 402, "unit": "nM"}, {"measurement": "EC50", "setting": "[13]", "result": 1290, "unit": "nM"}, {"measurement": "IC50", "setting": "[17]", "result": 59, "unit": "nM"}, {"measurement": "Ratio EC50", "setting": "[18]", "result": 16.2}, {"measurement": "Ratio EC50", "setting": "[19]", "result": 3.5}, {"measurement": "Ratio EC50", "setting": "[14]", "result": 2.3}, {"measurement": "EC50", "setting": "[15]", "result": "> 141000", "unit": "nM"}]}
